# Data: ChEMBL document CHEMBL5625181, “Exploring the 1,3-benzoxazine chemotype for cannabinoid receptor 2 as a promising anti-cancer therapeutic” (Eur J Med Chem, 2023)
# Active and inactive are the calls of the source. The rule behind the calls is not given here.
# Tests used:
# [1] = biological target: T1, Cannabinoid receptor 2 (Homo sapiens, UniProt P34972); assay: Displacement of [3H]CP55,940 from human CB2 receptor expressed in CHO cells membrane assessed as residual activity at 0.1 uM by scintillation counting analysis relative to control; type: cell membranes
# T1 sequence (P34972 whole entry): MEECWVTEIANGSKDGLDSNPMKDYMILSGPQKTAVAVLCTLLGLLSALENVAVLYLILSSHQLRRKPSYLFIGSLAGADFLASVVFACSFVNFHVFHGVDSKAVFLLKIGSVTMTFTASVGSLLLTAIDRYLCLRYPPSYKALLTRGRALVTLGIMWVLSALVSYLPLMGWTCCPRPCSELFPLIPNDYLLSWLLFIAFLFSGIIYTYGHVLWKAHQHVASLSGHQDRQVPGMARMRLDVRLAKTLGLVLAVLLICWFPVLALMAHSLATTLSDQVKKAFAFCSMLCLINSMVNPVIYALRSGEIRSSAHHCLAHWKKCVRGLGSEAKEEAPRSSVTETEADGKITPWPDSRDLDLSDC
# Method in brief: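 Membranes (2.5 µg) from CHO cells stably expressing human CB2, in 50 mM Tris-HCl, 5 mM MgCl2, 1 mM CaCl2, 2 mg/mL BSA, pH 7.4. Incubated 30 min at 37 °C with 0.8 nM [3H]CP55,940 and 0.1 µM compound (final). Nonspecific binding with 1 µM unlabelled CP55,940. Filtered on PEI-soaked GF/B filters, scintillation counted. Quintuplicate, ≥3 experiments.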
# [2] = biological target: T1, Cannabinoid receptor 2; assay: Agonist activity at human recombinant Cannabinoid receptor 2 by GTPgammaS binding assay; type: functional; details: for EC50: read-out: pEC50 (converted)
# Method in brief: (§1)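 [35S]GTPγS filtration assay. Membranes (5 µg CB2 or 10 µg/well CB1), permeabilized with equal mass of saponin, preincubated 20 min at room temperature with compound (0-100 μM) in 20 mM HEPES, 100 mM NaCl, 10 mM MgCl2, 10 µM GDP, pH 7.4. Then 0.3 nM [35S]GTPγS for 30 min at 37 °C. Quintuplicate, ≥3 experiments. pEC50 from non-linear fit.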
# [3] = biological target: Cannabinoid receptor 1 (Homo sapiens, UniProt P21554); assay: Agonist activity at human recombinant Cannabinoid receptor 1 by GTPgammaS binding assay; type: functional; details: read-out: pEC50 (converted); method in brief: as §1
# Chain of Cannabinoid receptor 1 (P21554 whole entry): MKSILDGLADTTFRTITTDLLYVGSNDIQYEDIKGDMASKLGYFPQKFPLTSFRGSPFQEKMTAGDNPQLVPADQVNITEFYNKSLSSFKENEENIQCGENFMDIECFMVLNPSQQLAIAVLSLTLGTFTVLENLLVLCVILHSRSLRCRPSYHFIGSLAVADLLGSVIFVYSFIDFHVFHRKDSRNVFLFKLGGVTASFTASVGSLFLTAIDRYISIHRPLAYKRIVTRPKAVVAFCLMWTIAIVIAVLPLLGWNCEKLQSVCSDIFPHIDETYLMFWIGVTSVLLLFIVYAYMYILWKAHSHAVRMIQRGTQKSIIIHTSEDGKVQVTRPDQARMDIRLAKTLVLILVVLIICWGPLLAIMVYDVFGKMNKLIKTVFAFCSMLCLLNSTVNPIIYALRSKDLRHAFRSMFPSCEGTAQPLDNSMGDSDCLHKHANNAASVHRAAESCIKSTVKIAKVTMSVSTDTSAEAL
# [4] = system: BT-549; assay: Antiproliferative activity against human BT-549 cells transfected with CNR2 siRNA assessed as inhibition of cell proliferation at 0.1 uM incubated after 24 hrs by MTT assay; type: functional, cell-based
# Method in brief: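 BT549 transfected with 50 nM CNR2 siRNA or scramble oligo (Lipofectamine RNAiMAX). After 24 h, treated for a further 24 h. Viability by MTT: 1 mg/mL final for 3 h at 37 °C, formazan dissolved in DMSO, absorbance read at 590 nm.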
# [5] = system: BT-549; assay: Inhibition of colony formation in human BT-549 cells assessed as decrease in number of colonies at 0.1 uM incubated for 14 days by inverted phase contrast microscope relative to control; type: functional, cell-based; details: time 14.0 day
# Method in brief: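 BT549 seeded at 1 x 10^3 cells/well and grown at 37 °C for at least 14 days with vehicle or compound. Colonies fixed and stained with 6% glutaraldehyde/0.5% crystal violet for 30 min, then counted by inverted phase-contrast microscopy (10x). Expressed as % of vehicle. Three independent experiments, each at least in triplicate.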
# [6] = biological target: T1, Cannabinoid receptor 2; assay: Agonist activity at human recombinant Cannabinoid receptor 2 assessed as stimulation of GTPgammaS binding at 1 uM by GTPgammaS binding assay relative to control; type: functional
# Method in brief: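 CB2 membranes (ChemiSCREEN) at 5 µg, permeabilised with an equal mass of saponin. Pre-incubated with ligand for 20 min at RT in 20 mM HEPES, 100 mM NaCl, 10 mM MgCl2, pH 7.4, with 10 µM GDP. Then 0.3 nM [35S]GTPγS for 30 min at 37 °C. Stopped with ice-cold phosphate buffer, filtered on PEI-soaked GF/B, scintillation counted. Quintuplicates, ≥3 experiments.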
# [7] = system: BT-549; assay: Antiproliferative activity against human BT-549 cells assessed as decrease in cell proliferation at 0.1 uM by MTT assay; type: functional, cell-based
# Method in brief: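 BT549 in RPMI-1640 with 10% FBS and insulin, seeded at 1.5 x 10^4/well overnight. Sub-confluent cells treated at 37 °C. MTT added at 1 mg/mL final for 3 h at 37 °C in the dark, formazan dissolved in DMSO, absorbance read at 590 nm. Expressed as % of vehicle.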
Structure (SMILES),Activity [1],pEC50 [2],also measured
CC(C)(C)C(=O)COc1ccc2c(c1)OC(C)(C)N(Cc1ccccc1)C2=O,< 80%,inactive,–
CC1(C)NC(=O)c2ccc(OS(=O)(=O)c3cccc4ccccc34)cc2O1,< 80%,–,–
N#Cc1ccc(CN2C(=O)c3ccc(OCc4ccc(OC(F)(F)F)cc4)cc3OC23CCCCC3)cc1,< 80%,inactive,–
O=C1c2ccc(OS(=O)(=O)c3ccc(-c4ccc(Cl)cc4)cc3)cc2OC2(CCCCC2)N1Cc1ccccc1,< 80%,–,–
COc1cccc(COc2ccc3c(c2)OC(C)(C)N(Cc2ccc(C(C)C)cc2)C3=O)c1,< 80%,inactive,–
CC1(C)Oc2cc(OCc3ccc(OC(F)(F)F)cc3)ccc2C(=O)N1Cc1ccc(F)cc1,< 80%,inactive,–
Cc1ccc(S(=O)(=O)Oc2ccc3c(c2)OC(C)(C)N(Cc2ccc(F)cc2)C3=O)cc1,< 80%,–,EC50 [3]: > 10 µM; EC50 [2]: 0.195 µM
CCCn1c(C)c(C(=O)c2cccc3ccccc23)c2ccccc21,–,–,Activity [4]: inactive; inhibition [5]: Active; Activity [6]: 233%; Activity [7]: Active
O=C1c2ccc(OS(=O)(=O)Cc3ccccc3)cc2OC2(CCCCC2)N1Cc1ccccc1,< 80%,–,EC50 [3]: > 10 µM; EC50 [2]: 0.759 µM
CN(C)C(=O)CN1C(=O)c2ccc(OS(=O)(=O)c3ccc(Br)cc3)cc2OC1(C)C,< 80%,–,–
COc1ccc(S(=O)(=O)Oc2ccc3c(c2)OC2(CCCCC2)N(Cc2ccccc2)C3=O)cc1,< 80%,–,EC50 [3]: > 10 µM; EC50 [2]: 1.48 µM
COc1cccc(COc2ccc3c(c2)OC(C)(C)N(Cc2ccc(F)cc2)C3=O)c1,< 80%,inactive,–
COc1cccc(S(=O)(=O)Oc2ccc3c(c2)OC2(CCCCC2)N(Cc2ccc(C(C)C)cc2)C3=O)c1,< 80%,–,–
